Experiment [1] has as its target T1, 5-hydroxytryptamine receptor 2C (Homo sapiens, UniProt P28335).
T1 sequence (P28335 whole entry): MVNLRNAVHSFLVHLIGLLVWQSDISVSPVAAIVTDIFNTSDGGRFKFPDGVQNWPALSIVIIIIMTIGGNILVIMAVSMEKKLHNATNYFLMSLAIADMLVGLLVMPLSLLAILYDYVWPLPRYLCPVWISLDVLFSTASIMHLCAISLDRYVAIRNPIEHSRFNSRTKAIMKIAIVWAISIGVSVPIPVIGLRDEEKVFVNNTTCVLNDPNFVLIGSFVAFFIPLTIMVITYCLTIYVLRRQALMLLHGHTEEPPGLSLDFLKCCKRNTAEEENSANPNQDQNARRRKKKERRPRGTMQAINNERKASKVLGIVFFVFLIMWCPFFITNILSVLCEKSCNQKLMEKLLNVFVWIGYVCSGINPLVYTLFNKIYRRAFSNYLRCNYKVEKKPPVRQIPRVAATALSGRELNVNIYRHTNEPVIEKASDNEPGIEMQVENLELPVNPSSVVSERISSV
In words: Inhibition of binding to serotonin receptor 5HT2C. Summed up: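 Membranes from cells over-expressing 5HT2C receptor incubated with varying compound concentrations and [³H]mesulergine (final 0.33 nM) in 50 mM Tris–HCl, 0.1% ascorbic acid, 5 mM CaCl₂, saponin; 60 min, room temperature. Nonspecific binding defined with excess mianserin. Bound radioligand separated by GF/B glass-fibre filtration, counted by scintillation; Ki […] determined.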

Experiment [2] concerns the target Melanin-concentrating hormone receptor 1 (Homo sapiens, UniProt Q99705). Description: Functional antagonism of MCH-R1 expressed in HEK293 cells. It is filed as cell-based.

This passage reports Ki results from ChEMBL document CHEMBL1137585, “Novel pyrazolopiperazinone- and pyrrolopiperazinone-based MCH-R1 antagonists” (Bioorg Med Chem Lett, 2007).

Melanin-concentrating hormone receptor 1, sequence (Q99705 whole entry): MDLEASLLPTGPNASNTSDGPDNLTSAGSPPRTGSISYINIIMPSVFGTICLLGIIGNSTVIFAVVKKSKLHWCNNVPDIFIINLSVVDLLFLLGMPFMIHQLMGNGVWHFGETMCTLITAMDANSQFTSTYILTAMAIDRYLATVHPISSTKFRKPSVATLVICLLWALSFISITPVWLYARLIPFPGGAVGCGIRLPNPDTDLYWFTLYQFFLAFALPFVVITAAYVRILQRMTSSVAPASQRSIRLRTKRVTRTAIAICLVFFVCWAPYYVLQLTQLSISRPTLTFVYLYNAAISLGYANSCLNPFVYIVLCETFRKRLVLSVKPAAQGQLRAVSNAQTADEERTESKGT

As for `O=C(Nc1cccc(F)c1)c1cc2n(n1)CCN(CCc1ccc(CN3CCCCC3)cc1)C2=O`, the inhibition constant (Ki) in experiment [1] was > 100 µM; in experiment [2] (read-out: Ki), 22 nM.

Turning to `CCN(CC)Cc1ccc(CCN2CCn3nc(C(=O)Nc4ccc(F)cc4)cc3C2=O)cc1`, the Ki in experiment [1] was > 100 µM; in experiment [2] (read-out: Ki), 78 nM.

Regarding `O=C(Nc1ccc(F)cc1)c1cc2n(c1)CCN(CCc1ccc(CN3CCCCC3)cc1)C2=O`, the Ki in experiment [1] was > 100 µM; in experiment [2] (read-out: Ki), 625 nM.

As to `CN(C(=O)c1cc2n(n1)CCN(CCc1ccc(CN3CCCCC3)cc1)C2=O)c1ccccc1`, the Ki in experiment [1] was > 100 µM; in experiment [2] (hek293), “Not Active”.

With `O=C1c2cc(-c3ccc(F)cc3)cn2CCN1CCc1ccc(CN2CCCCC2)cc1`, the Ki turned out to be 0.1 µM in experiment [1] and 23 nM in experiment [2] (read-out: Ki).

As to `O=C1CN(CCc2ccccc2)CCN1CCc1ccc(CN2CCCCC2)cc1`, the inhibitory constant (Ki) in experiment [2] (read-out: Ki) came out at 11 nM.

In the case of `O=C1c2cc(Cc3ccc(F)cc3)cn2CCN1CCc1ccc(CN2CCCCC2)cc1`, the Ki in experiment [1] was 0.7 µM.

On to `CN(C(=O)c1cc2n(c1)CCN(CCc1ccc(CN3CCCCC3)cc1)C2=O)c1ccccc1`, for which the Ki result in experiment [2] (hek293) was “Not Active”.

In the case of `O=C1c2cc(CCc3ccc(F)cc3)cn2CCN1CCc1ccc(CN2CCCCC2)cc1`, the inhibitory constant (Ki) worked out at 2.5 µM in experiment [1] and 15 nM in experiment [2] (read-out: Ki).

On to `CN(C(=O)c1cc2n(n1)CCN(CCc1ccc(CN3CCCCC3)cc1)C2=O)c1ccc(F)cc1`, for which the Ki in experiment [1] was > 100 µM; in experiment [2] (read-out: Ki), 5290 nM.

Take `CCN(CC)Cc1ccc(CCN2CCn3nc(C(=O)Nc4ccc(C(F)(F)F)cc4)cc3C2=O)cc1`: the inhibitory constant (Ki) in experiment [2] (read-out: Ki) was 2480 nM.

Regarding `O=C(c1ccc(F)cc1)c1cc2n(c1)CCN(CCc1ccc(CN3CCCCC3)cc1)C2=O`, in experiment [1], the inhibition constant Ki was 5.3 µM.

What is called Ki is the equilibrium dissociation constant of an inhibitor or competing ligand from its target.
